# ROMK primary = modulates human ROMK potassium channel activity. AID 1918. Tet-inducible ROMK, thallium flux fluorescence; actives lie on both sides. 2% of 130,000 active. P48048. B-score at 10 µM;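 active = signal ratio slope over the read window, or its plate-corrected B-score, at least 3 SD from the plate mean, either direction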;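 note: B-score of the F/F0 ratio slope over 7 to 12 s after thallium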
# Target sequence (P48048 whole entry, looked up): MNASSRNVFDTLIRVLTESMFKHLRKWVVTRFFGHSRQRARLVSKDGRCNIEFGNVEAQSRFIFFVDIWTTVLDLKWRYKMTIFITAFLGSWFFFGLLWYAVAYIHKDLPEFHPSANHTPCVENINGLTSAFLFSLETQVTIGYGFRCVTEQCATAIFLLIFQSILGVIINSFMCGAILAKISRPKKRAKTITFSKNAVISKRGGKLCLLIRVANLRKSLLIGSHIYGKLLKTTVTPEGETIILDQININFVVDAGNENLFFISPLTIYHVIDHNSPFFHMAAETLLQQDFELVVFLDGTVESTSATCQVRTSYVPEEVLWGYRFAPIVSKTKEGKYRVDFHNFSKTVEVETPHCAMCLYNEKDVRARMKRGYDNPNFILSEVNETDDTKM
# Calb biofilm kill = mixture kills Candida albicans biofilm cells; inhibition, % at 7.6 µM; C. albicans biofilm persisters + clotrimazole, fluorescence viability; primary screen in compound mixtures of four per well; 0.02% of 120,000 active; AID 1242;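 active = inhibition above 30.3% in the primary screen of four-compound pools, then above 30% when the compound was retested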;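 note: compounds exposed to preformed 24 h biofilms for 48 h; 0% = untreated biofilm control and 100% = clotrimazole plus chlorhexidine kill blank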
#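 System: C. albicans CAF4-2 wild-type biofilms; Medium: RPMI/MOPS medium, pH 7.0; Reagent: Clotrimazole, 50 µg/mL; Times: biofilm formation 24 h, compound exposure 48 h, 37 °C; Detection: 2-h Alamar Blue fluorescence, 535/590 nm excitation/emission; Evaluation: percent inhibition of biofilm viability.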
# Pf gamet viab = kills late stage P. falciparum gametocytes | P. falciparum stage V gametocytes, ATP luminescence, 24 h | inhibition, % at 10.9 µM | 0.065% of 150,000 active | AID 743093;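 active = inhibition above the mean plus 3 SD of compounds within the control limits, set per campaign, cut at about 38% in these data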;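 note: 0% = DMSO wells and 100% = medium only without gametocytes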
# * = called active by the depositor; / = no result shown. This is one part of a sample in which hits are shown more often than they occur.
SMILES,ROMK primary,Calb biofilm kill,Pf gamet viab
Cc1ccc(C)c(Cc2c(C)nc3c(C(=O)NCc4ccc5c(c4)OCO5)cnn3c2C)c1,0.17,/,/
O=C(NNC(=O)c1csc(-c2cccnc2)n1)c1ccccc1,-0.9,10,-5
Cc1ccc(NC(=S)NC(=O)c2sc3ccccc3c2Cl)c(C(=O)O)c1,4.5*,-10,/
Cc1ccc(OCCCCNC(C)c2ccccc2)c(C)c1 (centres undefined),/,/,-8
Cc1cc2ncn(CCC(=O)NC(C)(C)C)c2cc1C,1.4,7,-20
CS(=O)(=O)NNC(=O)Cn1nnc(-c2ccc(OCc3ccccc3Cl)cc2)n1,/,/,8
CCOC(=O)CNC(=O)c1ccc2[nH]c3ccccc3c2c1,0.22,8,8
COc1ccc(NC(=O)c2ccccc2-c2ccccc2)c(C)c1,-0.97,18,/
CCCc1cc(=O)oc2cc(C)cc(O)c12,-1.9,/,-9
CC(C)CNC(=O)[C@H](Cc1ccccc1)NC(=O)c1ccco1,3.2*,/,5
CCCc1[nH]nc2c1C(c1ccc(O)cc1OCC)C(C#N)=C(N)O2 (centres undefined),-4.5*,/,-5
CCSc1nnc(NC(=O)c2c(-c3ccccc3Cl)noc2C)s1,/,/,0
COc1cccc(CSc2nc3cc4c(cc3cc2C)OCCO4)c1,0.17,17,/
Cc1cc(C(=O)OCC(=O)Nc2cccc(S(N)(=O)=O)c2)c2ccccc2n1,/,20,6
Cc1ccc(C2C3CN(C(C)C)CC=C3C(C#N)=C(N)C2(C#N)C#N)cc1 (centres undefined),-4.3*,/,/
CC1(C)Oc2ccc(C(=O)N3CCc4ccccc43)cc2N(CC(=O)N2CCCC2)C1=O,3.8*,/,/
CC(=O)c1ccc(-n2nnnc2SCC(=O)Nc2sc(C)c(C)c2C#N)cc1,0.027,17,/
Cc1ccc(C(=O)C(C)Sc2nnc(N)s2)cc1 (centres undefined),-0.26,2,-5
O=C(COC(=O)c1cc(-c2ccccc2)nc2ccccc12)Nc1ccc2c(c1)OCO2,/,5,3
CCOCCCNC(=O)CN1C(=O)/C(=C\c2ccc(C)cc2)Sc2ccccc21,-1.7,13,9
Fc1ccccc1N1CCN(C(c2cccs2)c2nnnn2CCc2ccccc2)CC1 (centres undefined),/,/,5
CCC(C)(C)NC(=O)C(c1cccnc1)N(C(=O)c1csnn1)c1ccccc1 (centres undefined),1.4,-3,1
Cc1ccnc2nc(C(=O)Nc3ccc(S(=O)(=O)N4CCCC4)cc3)nn12,/,13,11
O=C(NC1CCCCC1)Sc1ccc(Cl)cc1,-4.7*,/,0
CCOC(=O)[C@@H]1[C@H]2COc3cc(OC)ccc3[C@@H]2N2C(=O)N(c3ccc(F)cc3)C(=O)[C@]12C,/,/,-4
SMILES,ROMK primary,Calb biofilm kill,Pf gamet viab
c1ccc(CCn2nnnc2C(c2cccs2)N2CCN(Cc3ccc4c(c3)OCO4)CC2)cc1 (centres undefined),-3.1*,/,/
O=C(NCCNc1ccc([N+](=O)[O-])cc1C(F)(F)F)c1ccc(F)cc1,/,8,29
O=C(N/N=C/C1=C(N2CCOCC2)C(=C\c2ccccc2)/CC1)Nc1ccccc1,/,13,7
CCC(=O)N1c2ccc(S(=O)(=O)CCC(=O)Nc3nccs3)cc2CC1C (centres undefined),5.6*,/,13
CC(C)C1Cc2c(sc3[nH]c(=S)n(Cc4ccccc4)c(=O)c23)CO1 (centres undefined),9.3*,/,-15
COc1ccc(NC(=O)Cc2ccccc2)cn1,-0.039,4,/
O=C(NCc1ccco1)C1CCN(C(=O)c2cc3sccc3n2Cc2ccc(Cl)cc2)CC1,-1.9,/,/
CCCCCCCN1N=C(C)C(C(=O)c2ccccc2)C1=O (centres undefined),0.95,/,/
Cc1cc(C(=O)CSc2nnnn2-c2ccccc2)c(C)n1-c1ccc2c(c1)OCO2,0.12,14,-20
COc1ccc(C(=O)NCCCOc2cccc(NC(C)=O)c2)cc1,/,23,-20
CCN1CCN(C(c2ccccc2F)c2nnnn2Cc2ccc3c(c2)OCO3)CC1 (centres undefined),-2.2*,/,7
COc1cc(/C(C)=N/NC(=O)CN2CCN(S(=O)(=O)c3ccc(C)cc3)CC2)ccc1O,/,26,39*
CCn1nc([N+](=O)[O-])c(C(C#N)c2nc3cc(C(F)(F)F)ccc3s2)c(Cl)c1=O (centres undefined),-5*,/,/
Cc1ccc(S(=O)(=O)N2CCCC2)cc1[N+](=O)[O-],1.6,3,2
COc1ccc(C(=O)Nc2ccccc2C(=O)Nc2ccc(C(=O)O)cc2)cc1,/,/,-14
Cc1ccc(C(=O)NNC(=S)NC(=O)COc2ccccc2)cc1,6.6*,/,-13
NC(CO)C12CC3CC(CC(C3)C1)C2 (centres undefined),-0.54,29,-9
Cc1cc(=O)[nH]c(SCc2nnc(-c3ccccc3)o2)n1,1.5,/,/
CCc1ccc(S(=O)(=O)/N=C2/C=C(Sc3ncn[nH]3)C(=O)c3ccccc32)cc1,-7.8*,14,/
COC(=O)[C@@]1(Cc2ccc(F)cc2)[C@H]2c3cc(C(=O)N(C)C)n(CCc4ccccn4)c3C[C@H]2CN1C(=O)c1ccccc1,-0.34,15,-32
O=C(COC(=O)C(c1ccccc1)c1ccccc1)NCc1ccco1,-1.8,9,20
CCc1ccc(/C=N/NC(=O)c2cc(-c3ccncc3)nc3ccccc23)s1,/,11,/
CNCc1ccccc1Sc1ccc(O)c(O)c1,/,8,-13
O=C(O)C1=C(OCc2ccccc2)C(=O)NCC1,0.069,4,8
